Values after ≈ are worked out from the molar mass of the structure shown. Active and inactive are the calls of the source. No cut-off for these calls is given here.
Key:
[1] = Bioavailability in female CD-1 mouse at 5 mg/kg, sc measured for 480 mins by LC-MS/MS analysis; format: ADME, organism-based; details: in vivo
Outline: (§1)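 Female (or male, as per line) CD-1 mice, 3 per time point, given a single 5 mg/kg dose in 10% Kolliphor EL in saline (injections) or water (oral). Blood sampled 5–480 min; plasma extracted with CH₃CN and quantified by LC-MS/MS (ESI+, m/z 251.20) against a calibration curve in extracted plasma; parameters by non-compartmental analysis.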

[2] = system: U2OS; assay: Activation of unfolded protein response in human U2OS cells assessed as increase in IRE1alpha autophosphorylation at S724 residue at 1 uM incubated for 12 hrs in presence of z-VAD-fmk by immunoblotting analysis; format: functional, cell-based
Outline: (§2)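 U2OS cells in complete growth medium treated at 1 μM for the indicated times, with 50 μM z-VAD-fmk added 1 h beforehand where stated; lysed in SDS buffer (Tris-HCl pH 6.8, 4% SDS) and immunoblotted, detected with HRP secondary antibodies and chemiluminescence.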

[3] = Cmax in female CD-1 mouse at 5 mg/kg, ip measured for 480 mins by LC-MS/MS analysis; format: ADME, organism-based; design: dose 5 mg/kg, time 480 min, route ip; details: in vivo; outline: as §1
[4] = Selectivity index, ratio of IC50 for HSD17B11 knockout human U2OS cells stably complemented with HSD17B13-GFP to IC50 for HSD17B11 knockout human U2OS cells stably complemented with HSD17B11-GFP; format: functional
Outline: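 HSD17B11-knockout U2OS cells stably complemented with HSD17B11-GFP or HSD17B13-GFP were assayed by sulforhodamine B, duplicate points, ≥3 independent experiments, with IC50 from a four-parameter logistic fit. The index is the HSD17B13-line IC50 divided by the HSD17B11-line IC50.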

[5] = system: U2OS; assay: Activation of unfolded protein response in human U2OS cells assessed as reduction in full length ATF6 at 1 uM incubated for 2 to 6 hrs by immunoblotting analysis; format: functional, cell-based; details: time 2-6 hrs; outline: as §2
[6] = Toxicity in Balb/c mouse assessed as reduction in body weight at 10 mg/kg, iv administered 3 times per week and measured on day 10; format: organism-based; details: in vivo, 240 h, time 10 day
Outline: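 Female adult Balb/c mice, 6 per group, received IV injections 3 times weekly for 3 weeks at 2, 5 or 10 mg/kg. Dosing solutions were 0.4, 1 and 2 mg/mL in saline with 10% Cremophor, given at 5 mL/kg, with IP substitution when IV was impossible. Mice were weighed thrice weekly and observed daily, with necropsy at endpoint.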

[7] = Clearance in female CD-1 mouse at 5 mg/kg, sc measured for 480 mins by LC-MS/MS analysis; format: ADME, organism-based; details: in vivo; outline: as §1
[8] = Solubility of compound in injection solution based on saline at approximately 1 mg incubated for 24 hrs by HPLC analysis; format: physicochemical
Outline: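 About 1 mg of compound was shaken in 500 μL of 0.9% NaCl with 10% Kolliphor EL for 24 h at ~20 °C. After centrifugation at 15 000 g for 5 min, the supernatant was diluted 1/50 and quantified by C18 HPLC at 254 nm against a calibration curve. Run twice.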

[9] = Clearance in male CD-1 mouse at 5 mg/kg, iv measured for 480 mins by LC-MS/MS analysis; format: ADME, organism-based; details: in vivo; outline: as §1
[10] = Tmax in female CD-1 mouse at 5 mg/kg, sc measured for 480 mins by LC-MS/MS analysis; format: ADME, organism-based; details: in vivo
Outline: (§3)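 Female (IP, SC, PO) or male (PO) CD-1 mice received 5 mg/kg in 10% Kolliphor EL vehicle, 3 mice per time point. Plasma was sampled at 5, 15, 30, 60, 120, 360 and 480 min, acetonitrile-extracted and quantified by LC-MS/MS against a calibration in extracted plasma. Tmax was the time of the observed maximum concentration.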

[11] = Half life in female CD-1 mouse at 5 mg/kg, po measured for 480 mins by LC-MS/MS analysis; format: ADME, organism-based; details: in vivo; outline: as §1
[12] = Bioavailability in female CD-1 mouse at 5 mg/kg, ip measured for 480 mins by LC-MS/MS analysis; format: ADME, organism-based; details: in vivo; outline: as §1
[13] = Volume of distribution in elimination phase in female CD-1 mouse at 5 mg/kg, po measured for 480 mins by LC-MS/MS analysis; format: ADME, organism-based; details: in vivo, read-out: Vz/F
Outline: (§4)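 CD-1 mice (female for all routes, male for IV and PO) were dosed at 5 mg/kg in 10% Kolliphor EL in saline (injections) or water (oral), 3 mice per time point. Blood was taken at 5–480 min, and plasma was extracted with acetonitrile. LC-MS/MS positive ESI, m/z 251.20. Parameters came from non-compartmental analysis with a plasma calibration curve.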

[14] = Clearance in female CD-1 mouse at 5 mg/kg, iv measured for 480 mins by LC-MS/MS analysis; format: ADME, organism-based; details: in vivo; outline: as §1
[15] = AUC in male CD-1 mouse at 5 mg/kg, po measured for 480 mins by LC-MS/MS analysis; format: ADME, organism-based; design: time 480 min, dose 5 mg/kg, route po; details: in vivo; outline: as §1
[16] = Cmax in male CD-1 mouse at 5 mg/kg, po measured for 480 mins by LC-MS/MS analysis; format: ADME, organism-based; design: dose 5 mg/kg, time 480 min, route po; details: in vivo; outline: as §1
[17] = AUC in female CD-1 mouse at 5 mg/kg, ip measured for 480 mins by LC-MS/MS analysis; format: ADME, organism-based; design: dose 5 mg/kg, time 480 min, route ip; details: in vivo; outline: as §1
[18] = system: U2OS; assay: Activation of unfolded protein response in human U2OS cells assessed as increase in HSP70 accumulation at 1 uM incubated for 12 hrs in presence of z-VAD-fmk by immunoblotting analysis; format: functional, cell-based; outline: as §2
[19] = Cmax in male CD-1 mouse at 5 mg/kg, iv measured for 480 mins by LC-MS/MS analysis; format: ADME, organism-based; design: time 480 min, dose 5 mg/kg, route iv; details: in vivo; outline: as §1
[20] = system: U2OS; assay: Induction of ER stress in human U2OS cells expressing ER-moxGFP and Mito-mCherry assessed as vacuolization at 1 uM measured after 4 hrs by fluorescence microscopic analysis; format: functional, cell-based
Outline: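 U2OS stably co-expressing ER-moxGFP and Mito-mCherry, seeded on glass-bottom dishes in phenol red-free L-15 medium with 10% FBS, treated with 1 μM; z-stacks acquired over time on a 3D-SIM super-resolution microscope, shown as max-intensity projections.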

[21] = system: U2OS; assay: Activation of unfolded protein response in human U2OS cells assessed as increase in PERK autophosphorylation at T980 residue at 1 uM incubated for 2 to 6 hrs by immunoblotting analysis; format: functional, cell-based; details: time 2-6 hrs; outline: as §2
[22] = system: U2OS; assay: Induction of apoptosis in human U2OS cells assessed as cellular fragmentation; format: functional, cell-based
[23] = Volume of distribution in elimination phase in female CD-1 mouse at 5 mg/kg, ip measured for 480 mins by LC-MS/MS analysis; format: ADME, organism-based; details: in vivo, read-out: Vz/F; outline: as §4
[24] = Volume of distribution in elimination phase in male CD-1 mouse at 5 mg/kg, iv measured for 480 mins by LC-MS/MS analysis; format: ADME, organism-based; details: in vivo, read-out: Vz; outline: as §4
[25] = Solubility of compound in polyethoxylated castor oil in water at approximately 1 mg incubated for 24 hrs by HPLC analysis; format: physicochemical
[26] = Tmax in male CD-1 mouse at 5 mg/kg, po measured for 480 mins by LC-MS/MS analysis; format: ADME, organism-based; details: in vivo; outline: as §3
[27] = AUC in female CD-1 mouse at 5 mg/kg, po measured for 480 mins by LC-MS/MS analysis; format: ADME, organism-based; design: dose 5 mg/kg, time 480 min, route po; details: in vivo; outline: as §1

Structure (SMILES): C#C[C@H](O)C#Cc1ccc(CCCCCCCC)cc1
- bioavailability [1]: 16%
- Activity [2]: Active
- Cmax [3]: 1200 nM
- Ratio IC50 [4]: 2.9
- Activity [5]: Active
- Activity [6]: Toxic
- CL/F [7]: 675 mL/min/kg
- solubility at 24 h [8]: 10.7 mM (≈ 2870 µg/mL)
- clearance [9]: 108 mL/min/kg
- Tmax [10]: 60 min
- half-life [11]: 33 min
- bioavailability [12]: 26%
- Vd/F [13]: 69.4 L/kg
- clearance [14]: 47 mL/min/kg
- AUC at 8 h [15]: 47.4 ng·h/mL
- Cmax [16]: 260 nM
- AUC at 8 h [17]: 201 ng·h/mL
- Activity [18]: Active
- Cmax [19]: 7000 nM
- Activity [20]: Active
- Activity [21]: Active
- Activity [22]: Active
- Vd/F [23]: 34.4 L/kg
- Vd [24]: 8.4 L/kg
- solubility at 24 h [25]: 10.7 mM (≈ 2870 µg/mL)
- Tmax [26]: 15 min
- AUC at 8 h [27]: 57.2 ng·h/mL

— ChEMBL document CHEMBL5370613, “Phenyl dialkynylcarbinols, a Bioinspired Series of Synthetic Antitumor Acetylenic Lipids” (J Med Chem, 2023)
